Experimental data: ChEMBL document CHEMBL4706687, “Synthesis and Pharmacological Evaluation of Novel Non-nucleotide Purine Derivatives as P2X7 Antagonists for the Treatment of Neuroinflammation” (J Med Chem, 2021)
The source made the active and inactive calls. The rule behind the calls is not given here.

Assays:
[1] = target: T1, P2X purinoceptor 7 (Homo sapiens) (UniProt Q99572); test: Antagonist activity at human P2X7 receptor expressed in HEK293 cells assessed as reduction in benzoyl-ATP-induced YO-PRO-1 dye uptake at 10 uM pre-incubated for 20 mins before YO-PRO-1 addition and measured after 25 mins by fluorescence plate reader analysis relative to control; format: cell-based; conditions: time 45.0 min
T1 sequence (whole entry): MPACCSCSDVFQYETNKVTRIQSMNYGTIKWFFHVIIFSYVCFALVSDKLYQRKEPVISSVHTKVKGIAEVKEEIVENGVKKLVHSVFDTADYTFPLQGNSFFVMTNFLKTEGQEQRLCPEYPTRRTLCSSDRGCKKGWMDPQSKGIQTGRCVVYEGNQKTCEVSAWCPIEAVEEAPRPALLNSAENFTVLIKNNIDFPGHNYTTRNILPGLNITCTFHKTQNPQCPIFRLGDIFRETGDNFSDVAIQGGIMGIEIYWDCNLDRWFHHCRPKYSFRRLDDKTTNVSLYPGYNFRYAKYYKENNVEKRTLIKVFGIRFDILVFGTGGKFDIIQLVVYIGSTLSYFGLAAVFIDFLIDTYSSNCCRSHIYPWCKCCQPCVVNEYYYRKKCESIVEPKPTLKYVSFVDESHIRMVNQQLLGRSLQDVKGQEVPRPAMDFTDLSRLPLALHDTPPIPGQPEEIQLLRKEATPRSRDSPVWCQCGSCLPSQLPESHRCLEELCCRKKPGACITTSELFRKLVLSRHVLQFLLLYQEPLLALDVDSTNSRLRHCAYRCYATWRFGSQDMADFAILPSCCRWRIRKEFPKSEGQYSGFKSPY
How it was run: (§1)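 Stably transfected hP2X7-HEK293 cells, 48 h after seeding, in Mg²⁺-free Krebs-HEPES (0.2 mM CaCl₂, pH 7.4). Compound preincubation 20 min, then YO-PRO-1 2 μM, then BzATP 30 μM. Fluorescence at 485/520 nm read for 25 min. Each well normalized to Fmax (0.5% Triton X-100) and Fmin (2 M MnCl₂): F = (Fx − F0)/(Fmax − Fmin). Triplicates from three cultures. IC50 is the concentration halving BzATP-induced uptake.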

[2] = target: T1, P2X purinoceptor 7 (Homo sapiens); test: Antagonist activity at human P2X7 receptor expressed in Xenopus laevis oocytes assessed as reduction in ATP-induced channel currents at 100 uM by TEVC electrophysiology assay relative to control; format: cell-based; conditions: Oocyte
How it was run: (§2)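 Oocytes injected with 50 nL His-tagged hP2X7 cRNA (0.5 mg/mL), kept 1–2 days at 16–18 °C. Recorded in low divalent-cation solution (90 mM NaCl, 0.5 mM CaCl₂, 5 mM HEPES) at −70 mV. ATP 300 μM for 2 s after 3 min static compound incubation. Current normalized to control amplitude. Triplicates from three oocytes, two frogs.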

[3] = target: T1, P2X purinoceptor 7 (Homo sapiens); test: Antagonist activity at human P2X7 receptor expressed in HEK293 cells assessed as reduction in benzoyl-ATP-induced intracellular Ca2+ level by Fura-2 dye based fluorescence assay; format: cell-based; conditions: filed as antagonist
How it was run: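 hP2X7-HEK293 cells 24–48 h after seeding, loaded with Fura-2-AM 8 μM for 1 h, then washed in Mg²⁺-free Tyrode (2 mM CaCl₂, pH 7.4) for 15–30 min with compound present. Excitation 340/380 nm, emission 520 nm. Basal recording, then BzATP injected (100 μM final). [Ca²⁺]c from Grynkiewicz equation. Blockade as percent of BzATP peak in Tyrode-only wells; triplicates.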

[4] = target: T2, P2X purinoceptor 7 (Homo sapiens, UniProt Q99572); test: Antagonist activity at human P2X7 receptor expressed in HEK293 cells assessed as reduction in benzoyl-ATP-induced YO-PRO-1 dye uptake pre-incubated for 20 mins before YO-PRO-1 addition and measured after 25 mins by fluorescence plate reader analysis relative to control; format: cell-based; how it was run: as §1
T2 sequence (Q99572 whole entry): T1 sequence (whole entry)

[5] = system: Peritoneal macrophage; test: Inhibition of Il-1beta production in LPS-stimulated C57BL/6 mouse peritoneal macrophages pre-incubated for 15 mins followed by ATP addition for 30 mins by ELISA method; format: functional, tissue-based; conditions: time 45.0 min
How it was run: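 Thioglycolate-elicited peritoneal macrophages from 6–8-week male C57BL/6 mice, 3 × 10⁵ cells/well. Primed 4 h with LPS 1 μg/mL (E. coli 026:B6), then serum-free DMEM with compound for 15 min, then ATP for 30 min. Supernatant IL-1β measured by ELISA, expressed as percent of ATP-only control. Triplicates from three mice.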

[6] = target: T1, P2X purinoceptor 7 (Homo sapiens); test: Antagonist activity at human P2X7 receptor expressed in HEK293 cells assessed as reduction in benzoyl-ATP-induced YO-PRO-1 dye uptake at 1 uM pre-incubated for 20 mins before YO-PRO-1 addition and measured after 25 mins by fluorescence plate reader analysis relative to control; format: cell-based; conditions: filed as antagonist, time 45.0 min; how it was run: as §1
[7] = target: T1, P2X purinoceptor 7 (Homo sapiens); test: Antagonist activity at human P2X7 receptor expressed in Xenopus laevis oocytes assessed as reduction in ATP-induced channel currents at 1 uM by TEVC electrophysiology assay relative to control; format: cell-based; conditions: Oocyte, filed as antagonist; how it was run: as §2

Row | Structure (SMILES) | inhibition [1] | inhibition [2] | other results
1 | Cn1c(=O)c2c(ncn2S(=O)(=O)c2ccc(C(F)(F)F)cc2Cl)n(C)c1=O | 5% | inactive | –
2 | Cn1c(=O)c2c(ncn2S(=O)(=O)c2ccc(F)cc2Cl)n(C)c1=O | 20% | inactive | –
3 | O=C(Cn1cnc2c(Cl)nc(F)nc21)c1ccc(Cl)cc1Cl | 27% | 24% | –
4 | Cn1cnc2c(=O)n(Cc3ccccc3Cl)c(Cl)nc21 | 16% | 9% | –
5 | Cn1cnc2c1c(=O)n(CC(=O)c1ccc(Cl)cc1Cl)c(=O)n2C | inactive | 2% | –
6 | Cn1c(=O)c2c(ncn2S(=O)(=O)c2ccc(Cl)cc2Cl)n(C)c1=O | 7% | 9% | –
7 | Cc1cc(F)ccc1S(=O)(=O)n1cnc2c1c(=O)n(C)c(=O)n2C | 23% | inactive | –
8 | Cn1c(=O)c2c(ncn2S(=O)(=O)c2cc(Cl)ccc2Cl)n(C)c1=O | 4% | inactive | –
9 | Cn1c(=O)c2c(ncn2S(=O)(=O)c2ccccc2Cl)n(C)c1=O | – | 28% | inhibition ([1]; filed as antagonist): 52%; inhibition [5]: Dose-dependent effect; IC50 [4]: 10 µM
10 | Cn1c(=O)c2c(ncn2CC(=O)c2ccc(Cl)cc2Cl)n(C)c1=O | 0% | 10% | –
11 | O=C(Cn1cnc2c(Cl)nc(Cl)nc21)c1ccc(Cl)cc1Cl | – | 24% | inhibition ([1]; filed as antagonist): 41%; IC50 [4]: 13 µM
12 | Cn1c(=O)c2c(ncn2S(=O)(=O)c2ccc(F)cc2)n(C)c1=O | 10% | inactive | –
13 | O=C(Cn1cnc2c(I)nc(Cl)nc21)c1ccc(Cl)cc1Cl | 14% | 6% | –
14 | CNc1nc(Cl)nc2c1ncn2CC(=O)c1ccc(Cl)cc1Cl | 2% | 5% | –
15 | Nc1nc(Cl)c2ncn(CC(=O)c3ccc(Cl)cc3Cl)c2n1 | 4% | 6% | –
16 | O=C(NCC1(N2CCN(c3ccccc3)CC2)CCOCC1)c1cccnc1Sc1ccccc1 | – | – | inhibition [6]: 56%; inhibition [7]: 49%
17 | Cn1c(=O)c2c(ncn2S(=O)(=O)c2ccc(F)cc2F)n(C)c1=O | 7% | 1% | –
18 | CNc1nc(Cl)nc2c1ncn2S(=O)(=O)c1ccccc1Cl | 4% | 2% | –

Second part, led by results:

Row | inhibition [1] | inhibition [2] | Structure (SMILES) | other results
19 | – | 11% | O=C(Cn1cnc2c(-c3ccccc3)ncnc21)c1ccc(Cl)cc1Cl | inhibition [3]: Active; inhibition ([1]; filed as antagonist): 62%; IC50 [4]: 6 µM
20 | 7% | 5% | O=C(c1ccccc1Cl)n1cnc2c(Cl)ncnc21 | –
21 | 19% | 6% | O=C(CCn1cnc2c(Cl)ncnc21)c1ccc(Cl)cc1Cl | –
22 | – | 2% | O=S(=O)(c1ccccc1Cl)n1cnc2c(Cl)nc(Cl)nc21 | inhibition ([1]; filed as antagonist): 46%; IC50 [4]: 10.2 µM
23 | 9% | inactive | Nc1nc(Cl)c2ncn(S(=O)(=O)c3ccccc3Cl)c2n1 | –
24 | 17% | 9% | O=S(=O)(c1ccccc1Cl)n1cnc2c(Cl)ncnc21 | –
25 | 5% | 5% | Cn1cnc2c1c(=O)n(C(=O)c1ccccc1Cl)c(=O)n2C | –
26 | 25% | 14% | COc1ncnc2c1ncn2CC(=O)c1ccc(Cl)cc1Cl | –
27 | 34% | 7% | O=C(Cn1cnc2c(Cl)ncnc21)c1ccc(F)cc1 | –
28 | inactive | 8% | COc1ncnc2c1ncn2S(=O)(=O)c1ccccc1Cl | –
29 | 1% | 0% | COc1ncnc2c1ncn2C(=O)c1ccccc1Cl | –
30 | – | 11% | O=C(Cn1cnc2c(Cl)ncnc21)c1ccc(Cl)cc1 | inhibition ([1]; filed as antagonist): 55%; IC50 [4]: 10 µM
